From ChEMBL document CHEMBL1134010, “Syntheses and antifungal activities of novel 3-amido bearing pseudomycin analogues” (Bioorg Med Chem Lett, 2001)
In brackets after ≈: the same amount, converted by molar mass. Positions of bridges follow the written chain, without caps; N, C: chain ends. Non-standard residues stand in square brackets, D forms with d. Residues, ends and D or L forms follow the SMILES beside them. *: point of attachment. Tetradecanoyl(3R-OH) = CCCCCCCCCCC[C@@H](O)CC(=O)*; Asp(3S-OH) = N[C@H](C(=O)O)[C@H](O)C(=O)O; Thr(4-Cl) = N[C@H](C(=O)O)[C@H](O)CCl; aThr = C[C@H](O)[C@H](N)C(=O)O; dDab = NCC[C@@H](N)C(=O)O; NHCH2CH2NMe2 = CN(C)CCN*; Dab = NCC[C@H](N)C(=O)O; Dhb = C/C=C(\N)C(=O)O; X1 = CCN(CC)CCN*; NHcPr = C1CC1N*

Assays:
Aspergillus fumigatus = assay: In vitro minimum inhibitory concentration (MIC) against Aspergillus fumigatus.; format: functional
In short: (§1)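 Tested against Candida albicans, Cryptococcus neoformans and Aspergillus fumigatus, with PSB as positive control. MIC is taken as the lowest drug concentration giving 90–100% inhibition of visible growth relative to drug-free controls.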

Candida albicans [1] = assay: In vitro minimum inhibitory concentration (MIC) against Candida albicans.; format: functional; in short: as §1
Cryptococcus neoformans = assay: In vitro minimum inhibitory concentration (MIC) against Cryptococcus neoformans.; format: functional; in short: as §1
Mus musculus [2] = assay: In vivo efficacy against murine systemic Cryptococosis by intraperitoneal administration; format: functional; settings: ip
In short: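 Murine systemic cryptococcosis, ip dosing BID ×4 at 5.0, 1.25, 0.312 and 0.078 mg/kg. ED50 is the dose giving 50% survival relative to untreated infected animals.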

Candida albicans [3] = assay: In vivo efficacy against murine Candidiasis dosed four times by intraperitoneal administration post-infection using Reed and Muench method.; format: functional; settings: ip
In short: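 Systemic candidiasis in mice, with PSB and amphotericin B as positive controls. Analogues were given at 20, 10 and 5 mg/kg, four doses at 0, 4, 24 and 48 post-infection. ED50 is the dose giving 50% survival relative to untreated infected animals, calculated by the Reed and Muench method.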

Mus musculus [4] = assay: Survival extension of the mice against Aspergillosis infection at a dose of 1 mg/kg; format: functional
In short: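 Murine systemic aspergillosis model, ip. The analogue was given BID at 50, 10 and 1 mg/kg, and survival extension of infected animals was recorded.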

Mus musculus [5] = assay: Toxicity at a dose of 75 mg/kg in mice; Death; settings: in vivo
Mus musculus [6] = assay: Toxicity at a dose of 100 mg/kg in mice; Death; settings: in vivo
Mus musculus [7] = assay: Toxicity at a dose of 125 mg/kg in mice; Death; settings: in vivo
Mus musculus [8] = assay: Compound was dosed four times to outbred, male ICR mice and signs of irritation (erythema, swelling, discoloration, necrosis and tail loss) were observed in tail irritation test; Yes; format: ADME, organism-based; settings: in vivo

Structure (SMILES) | MIC (Aspergillus fumigatus) | MIC (Candida albicans [1]) | MIC (Cryptococcus neoformans) | ED50 (Mus musculus [2]) | ED50 (Candida albicans [3]) | Survival extension (Mus musculus [4]) | Toxicity (Mus musculus [5]) | Toxicity (Mus musculus [6]) | Toxicity (Mus musculus [7]) | Tail vein toxicity (Mus musculus [8])
C/C=C1\NC(=O)[C@H]([C@H](C)O)NC(=O)[C@H](CCN)NC(=O)[C@H](CCCCN)NC(=O)[C@H](CC(=O)NCCN(C)C)NC(=O)[C@@H](CCN)NC(=O)[C@@H](NC(=O)C[C@H](O)CCCCCCCCCCC)COC(=O)[C@H]([C@H](O)CCl)NC(=O)[C@H]([C@H](O)C(=O)O)NC1=O ({Tetradecanoyl(3R-OH)}-S[dDab]D(NHCH2CH2NMe2)K[Dab][aThr][Dhb][Asp(3S-OH)][Thr(4-Cl)]; ester 1-C) | 5 µg/mL (≈ 3.91 µM) | 0.156 µg/mL (≈ 0.122 µM) | < 0.01 µg/mL | 2.5 mg/kg | < 5 mg/kg | 23% | Death | Death | Death | –
C/C=C1\NC(=O)[C@H]([C@H](C)O)NC(=O)[C@H](CCN)NC(=O)[C@H](CCCCN)NC(=O)[C@H](CC(=O)NC2CC2)NC(=O)[C@@H](CCN)NC(=O)[C@@H](NC(=O)C[C@H](O)CCCCCCCCCCC)COC(=O)[C@H]([C@H](O)CCl)NC(=O)[C@H]([C@H](O)C(=O)O)NC1=O ({Tetradecanoyl(3R-OH)}-S[dDab]D(NHcPr)K[Dab][aThr][Dhb][Asp(3S-OH)][Thr(4-Cl)]; ester 1-C) | 20 µg/mL (≈ 16 µM) | 0.156 µg/mL (≈ 0.125 µM) | < 0.01 µg/mL | 2.9 mg/kg | < 5 mg/kg | 29% | – | Death | Death | –
C/C=C1\NC(=O)[C@H]([C@H](C)O)NC(=O)[C@H](CCN)NC(=O)[C@H](CCCCN)NC(=O)[C@H](CC(=O)NCCN)NC(=O)[C@@H](CCN)NC(=O)[C@@H](NC(=O)C[C@H](O)CCCCCCCCCCC)COC(=O)[C@H]([C@H](O)CCl)NC(=O)[C@H]([C@H](O)C(=O)O)NC1=O | 5 µg/mL (≈ 4 µM) | 10 µg/mL (≈ 8 µM) | < 0.01 µg/mL | – | < 5 mg/kg | – | – | – | – | Active
C/C=C1\NC(=O)[C@H]([C@H](C)O)NC(=O)[C@H](CCN)NC(=O)[C@H](CCCCN)NC(=O)[C@H](CC(=O)NCCCN(CC)CC)NC(=O)[C@@H](CCN)NC(=O)[C@@H](NC(=O)C[C@H](O)CCCCCCCCCCC)COC(=O)[C@H]([C@H](O)CCl)NC(=O)[C@H]([C@H](O)C(=O)O)NC1=O | > 20 µg/mL | 20 µg/mL (≈ 15.2 µM) | < 0.01 µg/mL | – | < 4 mg/kg | – | – | – | – | Active
C/C=C1\NC(=O)[C@H]([C@@H](C)O)NC(=O)[C@H](CCN)NC(=O)[C@H](CCCCN)NC(=O)[C@H](CC(=O)N[C@@H](Cc2ccccc2)C(=O)OC)NC(=O)[C@@H](CCN)NC(=O)[C@@H](NC(=O)C[C@H](O)CCCCCCCCCCC)COC(=O)[C@H]([C@H](O)CCl)NC(=O)[C@H]([C@H](O)C(=O)O)NC1=O | > 20 µg/mL | 1.25 µg/mL (≈ 0.913 µM) | 1.25 µg/mL (≈ 0.913 µM) | – | > 15 mg/kg | – | – | – | – | –
C/C=C1\NC(=O)[C@H]([C@H](C)O)NC(=O)[C@H](CCN)NC(=O)[C@H](CCCCN)NC(=O)[C@H](CC(=O)NCCCCCCCCCC)NC(=O)[C@@H](CCN)NC(=O)[C@@H](NC(=O)C[C@H](O)CCCCCCCCCCC)COC(=O)[C@H]([C@H](O)CCl)NC(=O)[C@H]([C@H](O)C(=O)O)NC1=O | > 20 µg/mL | > 20 µg/mL | 1.25 µg/mL (≈ 0.928 µM) | – | > 20 mg/kg | – | – | – | – | –
C/C=C1\NC(=O)[C@H]([C@H](C)O)NC(=O)[C@H](CCN)NC(=O)[C@H](CCCCN)NC(=O)[C@H](CC(=O)NCCCCCCCN(C)C)NC(=O)[C@@H](CCN)NC(=O)[C@@H](NC(=O)C[C@H](O)CCCCCCCCCCC)COC(=O)[C@H]([C@H](O)CCl)NC(=O)[C@H]([C@H](O)C(=O)O)NC1=O | > 20 µg/mL | 10 µg/mL (≈ 7.42 µM) | < 0.01 µg/mL | – | < 4 mg/kg | – | – | – | – | –
C/C=C1\NC(=O)[C@H]([C@@H](C)O)NC(=O)[C@H](CCN)NC(=O)[C@H](CCCCN)NC(=O)[C@H](CC(=O)N[C@@H](CCCN=C(N)N)C(=O)OC)NC(=O)[C@@H](CCN)NC(=O)[C@@H](NC(=O)C[C@H](O)CCCCCCCCCCC)COC(=O)[C@H]([C@H](O)CCl)NC(=O)[C@H]([C@H](O)C(=O)O)NC1=O | > 20 µg/mL | 5 µg/mL (≈ 3.63 µM) | 0.01 µg/mL (≈ 0.00726 µM) | – | < 5 mg/kg | – | – | – | – | –
C/C=C1\NC(=O)[C@H]([C@H](C)O)NC(=O)[C@H](CCN)NC(=O)[C@H](CCCCN)NC(=O)[C@H](CC(=O)NCCN(CC)CC)NC(=O)[C@@H](CCN)NC(=O)[C@@H](NC(=O)C[C@H](O)CCCCCCCCCCC)COC(=O)[C@H]([C@H](O)CCl)NC(=O)[C@H]([C@H](O)C(=O)O)NC1=O ({Tetradecanoyl(3R-OH)}-S[dDab]D(X1)K[Dab][aThr][Dhb][Asp(3S-OH)][Thr(4-Cl)]; ester 1-C) | 10 µg/mL (≈ 7.66 µM) | 10 µg/mL (≈ 7.66 µM) | < 0.01 µg/mL | – | 4.9 mg/kg | – | – | – | – | –
